The results in this text go back to ChEMBL document CHEMBL5357044, “Discovery of a dual-acting inhibitor of interleukin-1β and STATs for the treatment of inflammatory bowel disease” (RSC Med Chem, 2024).

The source made the active and inactive calls. The calls are words filed in the database; no cut-off is given here.

In data set [1] the test system is Intestine. As to the kind of experiment: Anti-colitis activity against DSS-induced ulcerative colitis mouse model assessed as decrease in STAT-5 level in intestinal tissue at 0.2 to 0.6 mg/kg, ip treated every 72 hrs for 9 days by Western blot analysis. It is filed as functional, organism-based. As to conditions: dose 0.2-0.6 mg/kg, time 9.0 day. In a few lines: (§1)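 DSS model (2.5% in drinking water days 1–7, water days 8–9). Dosing was i.p. at 0.2 and 0.6 mg kg−1 in 50% PEG300 on days 2, 5, 8. Intestinal tissue taken at sacrifice on day 9. Lysed in RIPA with protease inhibitor and BCA-quantified, then run on SDS-PAGE/PVDF and probed for STAT1, STAT3, STAT5 and caspase-1. ECL detection.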
A general note: A western blot detects proteins with antibodies after separation by electrophoresis.

For data set [2], the system named is Intestine. Kind of data set: Anti-colitis activity against DSS-induced ulcerative colitis mouse model assessed as decrease in caspase-1 level in intestinal tissue at 0.2 to 0.6 mg/kg, ip treated every 72 hrs for 9 days by Western blot analysis. It is filed as functional, organism-based. As to conditions: dose 0.2-0.6 mg/kg, time 9.0 day. A digest of the protocol:
as §1

Data set [3] is described as follows: Toxicity in mouse assessed as inactive state of animal at 2 mg/kg/day, ip treated for 7 days. It is filed as organism-based. As to conditions: in vivo, 168 h, time 7 day. In a few lines: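 Preliminary tolerability study: mice (n = 2) injected intraperitoneally at 2 mg kg−1 per day for 7 days. General state and activity observed.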
Data set [4] concerns Colon. As to the kind of experiment: Anti-colitis activity against DSS-induced ulcerative colitis mouse model assessed as increase in crypt architecture in colon tissue at 0.2 to 0.6 mg/kg, ip treated every 72 hrs for 9 days by H and E staining based analysis. It is filed as functional, organism-based. As to conditions: dose 0.2-0.6 mg/kg, time 9.0 day. In a few lines:
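Colons were taken on day 9 from 2.5% DSS-fed mice (DSS days 1–7). Dosing was i.p. 0.2 or 0.6 mg kg−1 in 50% PEG300 on days 2, 5, 8. H&E-stained sections imaged at ×20 and scored for inflammatory infiltration, goblet cell depletion and crypt loss.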

The subject of the next data set is J774.A1. As to the kind of experiment: Inhibition of intracellular ROS generation in mouse J774.A1 cells at 0.125 to 0.5 uM pretreated for 1 hr followed by nigericin treatment for 1 hr by DCFH-DA staining based fluorescence microscopy. It is filed as functional, cell-based. As to conditions: dose 0.125-0.5 µM, time 2.0 hrs. A digest of the protocol:
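J774A.1 cells processed through NLRP3 activation protocol (LPS 1 μg mL−1 5 h, compound, nigericin 10 μM 1 h). Loaded with DCFH-DA 20 μM at 37 °C for 30 min and washed twice with D-PBS. Fluorescence read at Ex/Em 492/520.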

In data set [5] the target is NACHT, LRR and PYD domains-containing protein 3 (Mus musculus) (UniProt Q8R4B8). Kind of data set: Inhibition of NLRP3 inflammasome activation in mouse BMDM cells assessed as reduction in LPS-stimulated IL-1beta level at 50 to 200 nM pretreated for 1 hr followed by imiquimod treatment for 2 hrs by ELISA. It is filed as cell-based. As to conditions: dose 50-200 nM, time 3.0 hrs. In a few lines: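 Bone-marrow macrophages in RPMI 1640/10% FBS/M-CSF. LPS priming at 0.5 μg mL−1 for 3 h, compound 1 h. NLRP3 then triggered by nigericin 10 μM for 0.5 h or imiquimod 900 μM for 2 h. Supernatant IL-1β by ELISA.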
Sequence of NACHT, LRR and PYD domains-containing protein 3 (Mus musculus) (Q8R4B8 whole entry, the tested form may be a part): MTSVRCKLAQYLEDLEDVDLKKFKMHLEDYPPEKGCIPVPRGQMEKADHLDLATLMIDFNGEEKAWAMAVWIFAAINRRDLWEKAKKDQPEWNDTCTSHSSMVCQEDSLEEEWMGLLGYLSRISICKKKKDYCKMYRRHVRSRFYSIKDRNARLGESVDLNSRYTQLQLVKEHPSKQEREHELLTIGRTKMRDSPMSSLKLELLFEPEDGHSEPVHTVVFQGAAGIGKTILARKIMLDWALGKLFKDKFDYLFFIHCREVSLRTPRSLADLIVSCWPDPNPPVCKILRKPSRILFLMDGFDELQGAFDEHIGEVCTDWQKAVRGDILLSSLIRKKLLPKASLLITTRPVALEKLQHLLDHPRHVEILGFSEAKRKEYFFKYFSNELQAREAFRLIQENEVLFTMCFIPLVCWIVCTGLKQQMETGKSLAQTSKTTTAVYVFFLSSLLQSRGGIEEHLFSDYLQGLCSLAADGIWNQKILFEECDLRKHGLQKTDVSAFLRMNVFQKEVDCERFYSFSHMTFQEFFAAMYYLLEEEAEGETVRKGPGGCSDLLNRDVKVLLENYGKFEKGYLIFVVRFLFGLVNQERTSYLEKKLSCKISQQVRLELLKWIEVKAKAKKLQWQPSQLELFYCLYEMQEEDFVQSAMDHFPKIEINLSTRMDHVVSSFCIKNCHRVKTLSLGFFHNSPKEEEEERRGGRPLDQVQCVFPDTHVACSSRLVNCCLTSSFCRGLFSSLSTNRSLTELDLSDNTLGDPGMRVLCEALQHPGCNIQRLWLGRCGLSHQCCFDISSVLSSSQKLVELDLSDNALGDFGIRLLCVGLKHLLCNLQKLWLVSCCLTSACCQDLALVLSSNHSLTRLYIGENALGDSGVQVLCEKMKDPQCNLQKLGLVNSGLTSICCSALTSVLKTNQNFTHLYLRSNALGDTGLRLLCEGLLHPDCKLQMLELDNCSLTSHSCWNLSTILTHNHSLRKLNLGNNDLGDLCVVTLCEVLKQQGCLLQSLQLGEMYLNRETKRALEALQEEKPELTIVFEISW
In general terms: ELISA stands for enzyme-linked immunosorbent assay.

Data set [6] shares this target. As to the kind of experiment: Inhibition of NLRP3 inflammasome activation in mouse J774.A1 cells assessed as reduction in mature IL-1beta release at 50 to 200 nM pretreated for 1 hr followed by nigericin treatment for 1 hr by Western blot analysis. The class given is cell-based. As to conditions: dose 50-200 nM, time 2.0 hrs. A digest of the protocol:
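J774A.1 cells, LPS 1 μg mL−1 for 5 h, compound exposure, nigericin 10 μM 1 h. RIPA lysis with protease inhibitor and BCA quantitation, then SDS-PAGE/PVDF. Blocked 5% milk, primary antibodies overnight at 4 °C, HRP secondaries, ECL detection.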

In data set [7] the test system is Colon. As to the kind of experiment: Downregulation of TNF-alpha level in colon tissue of DSS-induced ulcerative colitis mouse model at 0.2 to 0.6 mg/kg, ip treated every 72 hrs for 9 days by ELISA. The class given is functional, organism-based. As to conditions: dose 0.2-0.6 mg/kg, time 9.0 day. In a few lines:
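Colitis induced with 2.5% DSS in drinking water on days 1–7, plain water days 8–9. Compound given i.p. at 0.2 and 0.6 mg kg−1 in 50% PEG300 on days 2, 5 and 8. Mice killed on day 9; colon tissue cytokines measured by ELISA. Mean ± s.e.m.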

Data set [8] concerns the target T1, Signal transducer and activator of transcription 1 (Mus musculus) (UniProt P42225).
T1 sequence (whole entry): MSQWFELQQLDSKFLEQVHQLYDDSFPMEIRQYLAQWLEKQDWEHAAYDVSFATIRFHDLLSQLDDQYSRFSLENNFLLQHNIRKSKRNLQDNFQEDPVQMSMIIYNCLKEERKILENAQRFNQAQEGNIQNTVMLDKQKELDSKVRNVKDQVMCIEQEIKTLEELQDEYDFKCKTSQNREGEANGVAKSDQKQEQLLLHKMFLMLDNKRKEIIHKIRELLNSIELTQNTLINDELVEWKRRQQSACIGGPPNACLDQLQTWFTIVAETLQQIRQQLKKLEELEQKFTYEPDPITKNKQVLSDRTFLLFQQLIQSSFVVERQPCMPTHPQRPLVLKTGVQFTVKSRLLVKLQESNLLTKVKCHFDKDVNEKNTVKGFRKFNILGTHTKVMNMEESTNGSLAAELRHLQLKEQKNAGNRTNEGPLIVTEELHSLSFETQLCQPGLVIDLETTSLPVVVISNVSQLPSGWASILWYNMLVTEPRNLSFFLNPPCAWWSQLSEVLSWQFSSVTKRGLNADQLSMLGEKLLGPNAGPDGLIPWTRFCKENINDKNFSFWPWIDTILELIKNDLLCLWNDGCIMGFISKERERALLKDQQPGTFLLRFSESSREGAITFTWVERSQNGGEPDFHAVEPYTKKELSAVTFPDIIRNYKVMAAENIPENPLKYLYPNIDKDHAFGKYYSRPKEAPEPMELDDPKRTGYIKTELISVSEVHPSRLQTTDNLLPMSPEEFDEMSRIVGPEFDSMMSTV
As to the kind of experiment: Inhibition of STAT1 expression in LPS-treated mouse J774.A1 cells assessed as reduction in STAT1 phosphorylation at 50 to 200 nM treated for 1 hr by Western blot analysis. It is filed as cell-based. As to conditions: dose 50-200 nM. In a few lines:
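J774A.1 cells pretreated with LPS and compound, lysed in RIPA. pSTAT1, STAT1, pSTAT3, STAT3, pSTAT5 and STAT5 detected by SDS-PAGE western blot with ECL.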

The test system of data set [9] is Intestine. As to the kind of experiment: Anti-colitis activity against DSS-induced ulcerative colitis mouse model assessed as decrease in STAT-3 level in intestinal tissue at 0.2 to 0.6 mg/kg, ip treated every 72 hrs for 9 days by Western blot analysis. The class given is functional, organism-based. As to conditions: dose 0.2-0.6 mg/kg, time 9.0 day. A digest of the protocol: as §1

Turning to `Cc1cc(/C=C/C(=O)c2ccc(C(=O)N[C@@H](Cc3ccccc3)C(=O)N[C@@H](CC(C)C)B(O)O)cc2)cc(C)c1O`, the result in the data set with Intestine [1], in the data set on Intestine [2] and in the data set with Colon [4] was Active. The Activity result in [3] is on record as “Toxic”. In addition, the inhibition result in the data set with J774.A1 was “inactive”. For the same compound, the inhibition result in data set [5], in data set [6] and in data set [8] was “Active” throughout. Besides, the outcome in the data set with Colon [7] and in the data set with Intestine [9] was inactive.
